Experimental data: ChEMBL document CHEMBL3792328, “Diketopiperazines from Costa Rican endolichenic fungus Colpoma sp. CR1465A” (2016)

What was measured:
Format in all cases: functional
Escherichia coli = assay: Antibacterial activity against Escherichia coli ATCC 25922 after 12 hrs by broth-dilution method; details: ATCC 25922, 12 h
In short: (§1)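 Standardized ATCC strains were tested in triplicate by broth dilution. The panel comprised Gram-negative E. coli, Gram-positive B. subtilis and S. aureus, and the yeasts S. cerevisiae and C. albicans. Minimum inhibitory concentration was determined for the growth-inhibition lines. Minimum fungicidal concentration was determined for the fungicidal yeast lines.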

Bacillus spizizenii = assay: Antibacterial activity against Bacillus subtilis ATCC 6633 after 12 hrs by broth-dilution method; details: ATCC 6633, 12 h; in short: as §1
Staphylococcus aureus = assay: Antibacterial activity against Staphylococcus aureus BAA-2313 after 12 hrs by broth-dilution method; details: BAA-2313, 12 h; in short: as §1
Saccharomyces cerevisiae [1] = assay: Antifungal activity against Saccharomyces cerevisiae ATCC 9763 after 12 hrs by broth-dilution method; details: ATCC 9763, 12 h; in short: as §1
Candida albicans [2] = assay: Antifungal activity against Candida albicans ATCC 10231 after 12 hrs by broth-dilution method; details: ATCC 10231, 12 h; in short: as §1
Saccharomyces cerevisiae [3] = assay: Fungicidal activity against Saccharomyces cerevisiae ATCC 9763 after 48 hrs by broth-dilution method; details: ATCC 9763, 48 h, read-out: MFC99.9; in short: as §1
Candida albicans [4] = assay: Fungicidal activity against Candida albicans ATCC 10231 after 48 hrs by broth-dilution method; details: ATCC 10231, 48 h, read-out: MFC99.9; in short: as §1

C[C@@H]1NC(=O)[C@@H]2CCCN2C1=O
> 200 µg/mL: MIC (Escherichia coli) | MIC (Bacillus spizizenii) | MIC (Staphylococcus aureus) | MIC (Saccharomyces cerevisiae [1]) | MIC (Candida albicans [2]) | MFC (Saccharomyces cerevisiae [3]) | MFC (Candida albicans [4])

O=C(O)C[C@@H]1NC(=O)[C@@H]2CCCN2C1=O
> 200 µg/mL: MIC (Escherichia coli) | MIC (Bacillus spizizenii) | MIC (Staphylococcus aureus) | MIC (Saccharomyces cerevisiae [1]) | MIC (Candida albicans [2]) | MFC (Saccharomyces cerevisiae [3]) | MFC (Candida albicans [4])

O=C1NCC(=O)N2CCC[C@H]12
> 200 µg/mL: MIC (Escherichia coli) | MIC (Bacillus spizizenii) | MIC (Staphylococcus aureus) | MIC (Saccharomyces cerevisiae [1]) | MIC (Candida albicans [2]) | MFC (Saccharomyces cerevisiae [3]) | MFC (Candida albicans [4])

O=C(O)CC[C@H]1NC(=O)[C@@H]2CCCN2C1=O
> 200 µg/mL: MIC (Escherichia coli) | MIC (Bacillus spizizenii) | MIC (Staphylococcus aureus) | MIC (Saccharomyces cerevisiae [1]) | MIC (Candida albicans [2]) | MFC (Saccharomyces cerevisiae [3]) | MFC (Candida albicans [4])

O=C1[C@@H]2CCCN2C(=O)[C@H]2C[C@H](O)CN12
> 200 µg/mL: MIC (Escherichia coli) | MIC (Bacillus spizizenii) | MIC (Staphylococcus aureus) | MIC (Saccharomyces cerevisiae [1]) | MIC (Candida albicans [2]) | MFC (Saccharomyces cerevisiae [3]) | MFC (Candida albicans [4])

C[C@H]1NC(=O)[C@@H]2CCCN2C1=O
> 200 µg/mL: MIC (Escherichia coli) | MIC (Bacillus spizizenii) | MIC (Staphylococcus aureus) | MIC (Saccharomyces cerevisiae [1]) | MIC (Candida albicans [2]) | MFC (Saccharomyces cerevisiae [3]) | MFC (Candida albicans [4])

O=C(O)CC[C@H]1NC(=O)[C@H]2CCCN2C1=O
> 200 µg/mL: MIC (Escherichia coli) | MIC (Bacillus spizizenii) | MIC (Staphylococcus aureus) | MIC (Saccharomyces cerevisiae [1]) | MIC (Candida albicans [2]) | MFC (Saccharomyces cerevisiae [3]) | MFC (Candida albicans [4])

C[C@@H](O)[C@H]1NC(=O)[C@@H]2CCCN2C1=O
> 200 µg/mL: MIC (Escherichia coli) | MIC (Bacillus spizizenii) | MIC (Staphylococcus aureus) | MIC (Saccharomyces cerevisiae [1]) | MIC (Candida albicans [2]) | MFC (Saccharomyces cerevisiae [3]) | MFC (Candida albicans [4])
